The test system of one series is male C57BL/6J mice. Description: FeCl3-induced carotid artery thrombosis. Format: in vivo, mouse. To be noted: 2 500 U/kg i.v., 10% FeCl3, 5 min and 10 min, vs PBS-treated group. An outline of the steps: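 Male C57BL/6J mice (6 weeks old, n=6–7) were given i.v. saline (100 µL; control), heparin sodium 2 500 U/kg, or test compound at 0.5 or 2 mg/kg, 5 min before induction, under anaesthesia. Filter paper with 10% (w/v) FeCl3 was applied to the exposed left carotid artery for 30 s. Flow in the region of interest was followed by laser speckle perfusion imaging for 30 min, with images analysed at 5 and 10 min. Occlusion was scored as a red-to-blue change.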

The subject of another series is acute IS patients. To be noted: ref Kim, 2019; Simão et al., 2017; cited from earlier work.
The target of series [1] is T1, PK (Homo sapiens, UniProt P03952). Description: SPR, PK over LE6-coupled chip. The class given is binding. (Surface plasmon resonance follows binding to a sensor surface in real time, without labels.)
The subject of another series is erythrocytes. Description: Hemolysis assay. The class given is cell-based, human. To be noted: up to 200 μg/mL (285 μmol/L), 30 min, 37 °C, PBS pH 7.2, 540 nm. Put shortly:
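Human blood was centrifuged for 10 min at 3 500 r/min and 25°C. The erythrocytes were resuspended in PBS (0.01 mol/L, pH 7.2) and exposed to test compound (12.5–200 µg/mL, plus 0) or 0.1% Triton X-100 (positive control) for 30 min at 37°C. Samples were spun 5 min at 3 500 r/min and the supernatant A540 read; n=2–3.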

In series [2] the test system is mouse peritoneal macrophages. Description: Cytotoxicity assay. The class given is cell-based. To be noted: 12.5 to 200 μg/mL, 8 h, CCK8. Put shortly:
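Peritoneal macrophages were elicited in mice with i.p. 3% thioglycollate broth and collected by PBS lavage after 3 days. Cells were cultured in RPMI1640 at 37°C, 5% CO2, seeded at 1×10^6 cells/well and allowed 12 h to adhere. Test compound (12.5–200 µg/mL, plus 0) was added for 8 h, then CCK-8 for 3 h and OD450 read. Viability is expressed as % of control; n=8–12.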

The target of series [3] is T2, FXIIa (Homo sapiens, UniProt P00748).
T2 sequence (P00748 373-615 limits assumed): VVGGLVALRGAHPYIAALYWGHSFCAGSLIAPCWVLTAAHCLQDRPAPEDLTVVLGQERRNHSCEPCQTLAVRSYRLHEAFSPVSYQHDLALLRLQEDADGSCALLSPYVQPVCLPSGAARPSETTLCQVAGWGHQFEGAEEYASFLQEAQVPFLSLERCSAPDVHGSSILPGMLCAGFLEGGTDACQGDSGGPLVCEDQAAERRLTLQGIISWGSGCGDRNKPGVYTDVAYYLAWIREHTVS
T2 sequence (P00748 20-372 partner limits assumed): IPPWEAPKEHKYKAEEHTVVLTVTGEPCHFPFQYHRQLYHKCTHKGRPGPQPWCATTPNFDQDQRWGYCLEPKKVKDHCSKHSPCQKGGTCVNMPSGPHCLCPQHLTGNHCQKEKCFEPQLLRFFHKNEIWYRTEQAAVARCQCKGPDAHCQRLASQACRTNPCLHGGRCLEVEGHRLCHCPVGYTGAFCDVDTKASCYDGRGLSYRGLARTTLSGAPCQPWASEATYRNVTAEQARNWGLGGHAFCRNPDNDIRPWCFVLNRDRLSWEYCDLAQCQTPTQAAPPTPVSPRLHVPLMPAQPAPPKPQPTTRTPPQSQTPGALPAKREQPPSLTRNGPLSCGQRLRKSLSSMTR
As to the kind of experiment: SPR, FXIIa over LE6-coupled chip. The class given is binding. To be noted: read-out: Kd (dissociation rate constant).

The target in series [4] is T1, PK. As to the kind of experiment: Chromogenic assay, PK. The class given is biochemical.
Target sequence in this assay (P03952 391-638 limits assumed): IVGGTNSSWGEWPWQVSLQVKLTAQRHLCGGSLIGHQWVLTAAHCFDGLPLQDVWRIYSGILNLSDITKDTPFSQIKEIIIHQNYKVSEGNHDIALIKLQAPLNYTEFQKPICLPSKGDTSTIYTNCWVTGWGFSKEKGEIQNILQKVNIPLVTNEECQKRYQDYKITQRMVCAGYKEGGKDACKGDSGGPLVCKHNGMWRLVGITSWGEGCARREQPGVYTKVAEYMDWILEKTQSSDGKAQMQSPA
Target sequence in this assay (P03952 20-390 partner limits assumed): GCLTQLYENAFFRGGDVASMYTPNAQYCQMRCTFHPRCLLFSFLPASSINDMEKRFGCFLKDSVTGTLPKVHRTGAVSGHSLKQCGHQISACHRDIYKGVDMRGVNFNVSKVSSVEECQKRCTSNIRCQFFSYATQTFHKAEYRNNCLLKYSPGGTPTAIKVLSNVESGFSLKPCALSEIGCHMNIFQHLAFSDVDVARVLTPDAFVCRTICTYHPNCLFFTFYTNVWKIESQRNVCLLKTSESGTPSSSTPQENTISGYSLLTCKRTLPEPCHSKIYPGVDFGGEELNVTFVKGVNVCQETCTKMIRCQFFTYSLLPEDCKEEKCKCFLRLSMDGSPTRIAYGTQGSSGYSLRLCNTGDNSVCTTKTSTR
A further series deals with male C57BL/6 J mice. Description: Bleeding assay. Format: in vivo, mouse. Put shortly:
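Dosing 15 min before cutting: test compound at 0.5 or 2 mg/kg i.v., 0.9% saline (control) or heparin sodium 2 500 U/kg (reference). Mice were male C57BL/6J, 6 weeks old, 18–20 g, n=6–7. Tail cut 2 mm from the tip and immersed in sterile saline at 37°C. Bleeding time recorded until blood flow stopped.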

Series [5] has as its target T2, FXIIa. As to the kind of experiment: Chromogenic assay, FXIIa. The class given is biochemical.
A further series concerns mouse splenocytes. As to the kind of experiment: Cytotoxicity assay. The class given is cell-based. To be noted: 12.5 to 200 μg/mL, 8 h, CCK8. Put shortly:
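Mouse splenocytes were prepared by crushing fresh spleens in PBS and passing them through a 200-mesh sieve. Cells were cultured in RPMI1640 at 37°C, 5% CO2, seeded at 2×10^5 cells/well and given 12 h to settle. Test compound (12.5–200 µg/mL, plus 0) was added for 8 h, followed by CCK-8 for 3 h and an OD450 read. Viability is reported as % of control; n=8–12.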

The test system of another series is HEK 293T cells. As to the kind of experiment: Cytotoxicity assay. The class given is cell-based, human. To be noted: 12.5 to 200 μg/mL, 8 h, CCK8. Put shortly: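 HEK 293T cells were grown in DMEM/F-12 with 10% FBS and 1% penicillin-streptomycin at 37°C, 5% CO2. They were seeded at 3×10^4 cells/well and allowed 12 h to adhere. Test compound (12.5–200 µg/mL, plus 0) was added for 8 h. CCK-8 was then added for 3 h and OD450 read. Viability is given as % of untreated control; n=8–12.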

The target of series [6] is T3, plasma kallikrein (PK) (UniProt P03952 20-390; P03952 391-638). Description: SPR.
T3 sequence (P03952 20-390, chain 1 of 2): as the sequence (P03952 20-390 partner limits assumed) above
T3 sequence (P03952 391-638, chain 2 of 2): as the sequence (P03952 391-638 limits assumed) above
Series [7] has as its target T4, activated factor XII (FXIIa) (UniProt P00748 20-372; P00748 373-615).
T4 sequence (looked up) 1: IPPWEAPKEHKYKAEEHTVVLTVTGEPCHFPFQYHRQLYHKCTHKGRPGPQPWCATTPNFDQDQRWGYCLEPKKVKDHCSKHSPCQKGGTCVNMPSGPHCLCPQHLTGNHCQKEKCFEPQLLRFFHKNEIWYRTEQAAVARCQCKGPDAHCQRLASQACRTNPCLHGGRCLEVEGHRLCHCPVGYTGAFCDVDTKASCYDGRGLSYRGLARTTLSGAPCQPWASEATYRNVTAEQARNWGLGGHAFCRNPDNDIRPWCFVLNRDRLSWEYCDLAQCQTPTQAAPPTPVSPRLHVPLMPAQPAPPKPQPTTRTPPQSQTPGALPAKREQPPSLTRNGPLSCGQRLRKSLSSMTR
T4 sequence (looked up) 2: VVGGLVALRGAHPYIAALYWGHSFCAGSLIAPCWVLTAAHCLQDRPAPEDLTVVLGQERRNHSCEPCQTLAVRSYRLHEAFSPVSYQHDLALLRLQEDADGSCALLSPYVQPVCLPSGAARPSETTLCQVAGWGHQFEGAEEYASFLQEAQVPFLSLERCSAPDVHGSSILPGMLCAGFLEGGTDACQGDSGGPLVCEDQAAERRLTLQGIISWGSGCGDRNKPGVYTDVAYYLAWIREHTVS
As to the kind of experiment: SPR.

Series [8] concerns the target T3, plasma kallikrein (PK). As to the kind of experiment: chromogenic enzyme inhibition assay.
Series [9] deals with T4, activated factor XII (FXIIa). As to the kind of experiment: chromogenic enzyme inhibition assay.
Series [10] has the same target. Description: cell-based or functional assay.

No end group written: not given here.

Take heparin sodium: the “blood flow after FeCl3-induction” value in the series on male C57BL/6J mice was “increased blood flow at 5 min and 10 min”.

For the molecule tissue plasminogen activator [tPA], the “efficacy in acute IS” value in the series with acute IS patients was “efficacious when administered within 4.5 hours of stroke onset”.

In general, IC50 refers to the concentration needed to halve the response being measured. One may read the inhibition as the relative decrease from the control value, in per cent. For the molecule LSEEPE [LE6, Leu-Ser-Glu-Glu-Pro-Glu], the kon at PK [1] (read-out: Ka (association rate constant)) is 1790 M⁻¹ s⁻¹. The koff is 0.0141 s⁻¹ at PK [1] (read-out: Kd (dissociation rate constant)) and 0.118 s⁻¹ on FXIIa [3]. Besides, in the series on erythrocytes, the hemolysis entry was “no hemolytic side effects”. The “toxic effects on proliferation” value (in series [2]; with mouse splenocytes; with HEK 293T cells) was “no toxic effects” each time. Moreover, the IC50 is around 71 µM at PK [4] and 71 µM against FXIIa [5]. Moreover, the bleeding time result in the series on male C57BL/6 J mice (0.5 mg/kg i.v., 15 min before tail cut, n=6–7) is recorded as “without notably extending bleeding time”. In addition, in the series on male C57BL/6 J mice (LE6 2 mg/kg i.v. vs heparin sodium 2 500 U/kg i.v.), the “bleeding time relative to heparin sodium” value was “approximately half that induced by the clinically anticoagulant heparin sodium”. Besides, the inhibition at 285 µM on FXIIa [5] (read-out: inhibition rate of FXIIa) worked out at 88.6%.

B1: oligopeptide LE6 (Leu-Ser-Glu-Glu-Pro-Glu) (peptide)
peptide: LSEEPE
As a reminder, the Kd is the free concentration of one partner at which half of the binding sites on the other are occupied at equilibrium, for simple one-to-one binding. Higher therefore signals a looser complex. A word on the Ki: it is the equilibrium dissociation constant of an inhibitor or competing ligand from its target. Take B1: the results for the Kd (in the series with plasma kallikrein (PK) [6]; in series [7]) were 7.88 µM and 46.4 µM, respectively. Moreover, the values for the Ki (with plasma kallikrein (PK) [8]; in [9]) were 44 µM and 6.37 µM, respectively. Besides, the “FXIIa activity on chromogenic substrate S-2302, IC50” value in series [10] is 71 µM.

Values taken from publication PMC11491786 (Zoological Research, 2024).
